Measurements pooled from the literature.
Protocols differ between the studies behind these lines. pEC50, pIC50: −log10 of the molar value.

SMILES	tested on	read-out	technique	tested at	time	measurement	result
CC1(C)CCC(CN2CCN(c3ccc(C(=O)NS(=O)(=O)c4ccc(NCC5CCOCC5)c([N+](=O)[O-])c4)c(Oc4cnc5[nH]ccc5c4)c3)CC2)=C(c2ccc(Cl)cc2)C1	KMS-12-PE	cell growth or viability	ATP luminescence		48 h	pIC50	7.89
COc1cc(C=Nc2ccc(C)cc2Cl)ccc1O	Escherichia coli	microbial growth	disc diffusion	2000 µg/mL	24 h	inhibition zone	14.8 mm
CC(C)c1ccccc1[C@@H]1CCCN1C1CC2(CCN(c3ccc(C(=O)NS(=O)(=O)c4ccc(NC[C@H]5CC[C@](C)(O)CC5)c([N+](=O)[O-])c4)c(Oc4cnc5[nH]ccc5c4)c3)CC2)C1	MV4-11	cell growth or viability	ATP luminescence		48 h	pIC50	8.92
CC(O)CSc1nnc(-c2cc3ccccc3o2)n1-c1ccccc1 (stereo not shown)	Escherichia coli	microbial growth	disc diffusion	25 µg/disc		inhibition zone	10.3 mm
Cc1c(C(=O)O)ccc2c3n(nc12)[C@@H]1[C@H](C3)N(CC2CC2)[C@@]2(C(=O)Nc3cc(Cl)ccc32)[C@H]1c1cccc(Cl)c1F	human Fibroblast	cell growth or viability	ATP luminescence		72 h	GI50	5 nM
Cc1nc(Nc2ccc3c(c2)/C(=C/c2ccccc2C)C(=O)N3C)c2ccccc2n1	BEAS-2B	cell growth or viability	MTT			pIC50	4.81
C=CC(=O)NC1CCN(c2ncc3ncnc(Nc4ccc(Oc5ccc6c(c5)ncn6C)c(C)c4)c3n2)CC1	IM95	cell growth or viability				pEC50	7.27
COc1cc2ncnc(N(C)c3ccc4c(c3)/C(=C/c3cccc(Cl)c3)C(=O)N4C)c2cc1OC	BEAS-2B	cell growth or viability	MTT			pIC50	5.00
CC(O)CSc1nnc(-c2ccccc2)n1-c1ccccc1 (stereo not shown)	Staphylococcus aureus	microbial growth	disc diffusion	25 µg/disc		inhibition zone	10 mm
CN(C)[C@@H]1C(O)=C(C(N)=O)C(=O)[C@@]2(O)C(O)=C3C(=O)c4c(O)cccc4[C@@](C)(O)[C@H]3C[C@@H]12	Escherichia coli	microbial growth	disc diffusion	100 µg/mL	24 h	inhibition zone	0 mm
